The values below come from ChEMBL document CHEMBL5653612, “Catalytic site remodelling of the DOT1L methyltransferase by selective inhibitors” (Nat Commun, 2012).

Activity calls are given as the source filed them. The rule behind the calls is not given here.

Data set [1] concerns the target Protein arginine N-methyltransferase 5 (Homo sapiens, UniProt O14744). Kind of data set: Inhibition of PRMT5 (unknown origin) using H4 1-24 peptide in presence of SAM. The method, boiled down: (§1)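 Radiometric methyltransferase panel in which 3H-SAM, at or below each enzyme's Km, methylates biotinylated peptide substrates. They were quenched with 7.5 M guanidine-HCl, diluted, captured on streptavidin flash plates for 1 h, and counted by scintillation.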

For data set [2], the target named is Glutamate NMDA receptor (Rattus norvegicus) (UniProt P35439+Q00959+Q00960+Q00961+Q62645+Q8VHN2+Q9R1M7). The experiment in a line: Inhibition of rat NMDA glutamate receptor at 1 uM relative to control. Type of data set: protein-complex assay.
A short description of data set [3]: cells. The conditions noted are these: Homo sapiens, MCF-10A.
The subject of data set [4] is MOLM-13. Kind of data set: Inhibition of HOXA9 level in human MOLM-13 cells at 1 uM measured after 7 days by SYBR green staining based PCR analysis. It is filed as functional, cell-based. The conditions noted are these: time 7.0 day. In short, it runs like this: (§2)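 RNA was extracted with Qiazol and reverse-transcribed. SYBR green qPCR used gene-specific primer pairs for HOXA9 and Meis1.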

The target in data set [5] is Histone-lysine N-methyltransferase, H3 lysine-79 specific (Homo sapiens, UniProt Q8TEK3). Kind of data set: Binding affinity to recombinant N-terminal DOT1L (1 to 420 residues) (unknown origin) expressed in Escherichia coli (DE3) assessed as dissociation constant by surface plasmon resonance assay.
Chain of Histone-lysine N-methyltransferase, H3 lysine-79 specific (Q8TEK3 whole entry, the tested form may be a part): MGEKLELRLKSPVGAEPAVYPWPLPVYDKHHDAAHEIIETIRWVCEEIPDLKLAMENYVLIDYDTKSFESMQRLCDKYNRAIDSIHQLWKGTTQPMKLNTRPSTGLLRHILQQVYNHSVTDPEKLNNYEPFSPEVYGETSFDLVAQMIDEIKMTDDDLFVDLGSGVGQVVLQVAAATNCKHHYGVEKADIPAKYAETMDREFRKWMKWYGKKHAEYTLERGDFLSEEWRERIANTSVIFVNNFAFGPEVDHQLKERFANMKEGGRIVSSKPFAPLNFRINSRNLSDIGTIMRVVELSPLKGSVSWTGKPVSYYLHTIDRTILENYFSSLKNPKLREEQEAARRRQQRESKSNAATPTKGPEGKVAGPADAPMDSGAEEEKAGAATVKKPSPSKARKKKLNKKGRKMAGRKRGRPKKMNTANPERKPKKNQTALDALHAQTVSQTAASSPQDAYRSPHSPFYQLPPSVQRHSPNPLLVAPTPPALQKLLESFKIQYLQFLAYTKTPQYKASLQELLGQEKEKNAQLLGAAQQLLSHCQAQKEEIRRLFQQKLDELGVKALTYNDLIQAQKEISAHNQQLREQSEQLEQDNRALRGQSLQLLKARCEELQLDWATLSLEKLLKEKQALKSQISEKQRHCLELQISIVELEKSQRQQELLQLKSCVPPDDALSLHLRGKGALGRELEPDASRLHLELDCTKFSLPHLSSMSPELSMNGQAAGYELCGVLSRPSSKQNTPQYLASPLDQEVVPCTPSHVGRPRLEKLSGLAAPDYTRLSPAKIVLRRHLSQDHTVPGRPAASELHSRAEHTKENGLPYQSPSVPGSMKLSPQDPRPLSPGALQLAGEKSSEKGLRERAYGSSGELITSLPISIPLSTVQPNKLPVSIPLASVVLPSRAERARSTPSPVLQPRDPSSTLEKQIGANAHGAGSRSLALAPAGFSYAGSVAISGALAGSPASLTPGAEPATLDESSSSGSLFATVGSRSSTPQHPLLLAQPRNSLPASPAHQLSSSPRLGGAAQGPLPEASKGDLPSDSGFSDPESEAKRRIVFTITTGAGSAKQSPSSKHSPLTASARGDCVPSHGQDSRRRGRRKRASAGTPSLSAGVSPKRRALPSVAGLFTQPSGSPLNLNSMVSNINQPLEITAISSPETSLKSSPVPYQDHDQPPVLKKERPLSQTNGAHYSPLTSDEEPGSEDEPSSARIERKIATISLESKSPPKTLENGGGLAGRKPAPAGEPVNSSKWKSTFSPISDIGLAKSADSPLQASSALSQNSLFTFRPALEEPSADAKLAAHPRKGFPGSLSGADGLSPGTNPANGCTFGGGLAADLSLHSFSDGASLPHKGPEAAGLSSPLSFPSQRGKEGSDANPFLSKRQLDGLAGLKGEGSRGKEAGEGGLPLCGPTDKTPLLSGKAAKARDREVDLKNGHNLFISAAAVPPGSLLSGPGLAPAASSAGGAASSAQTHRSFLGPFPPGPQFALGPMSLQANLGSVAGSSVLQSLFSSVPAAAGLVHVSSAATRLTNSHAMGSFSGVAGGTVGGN
Data set [6] has as its target Histone-lysine N-methyltransferase KMT5C (Homo sapiens) (UniProt Q86Y97). The experiment in a line: Inhibition of SUV420H2 (unknown origin) using H4 K20Me1 peptide in presence of SAM. In short, it runs like this: as §1
Data set [7] has as its system Cord blood cell. Kind of data set: Cytotoxicity against human Cord blood cell habouring TLS-ERG fusion protein assessed as reduction in cell viability at 1 to 5 uM incubated for 14 days by resazurin dye based […] assay. It is filed as functional. The conditions noted are these: dose 1-5 µM, time 14.0 day. In short, it runs like this:
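Transformed human cord blood cells were cultured with DMSO or inhibitor at 1 and 5 μM for 14 days. Resazurin (0.1 mg ml−1) was added for 4 h and resorufin fluorescence was read. Data are from at least two independent experiments, each with three repeats, shown as s.e. of the mean.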

The test system of data set [8] is MOLM-13. Kind of data set: Inhibition of Meis1 level in human MOLM-13 cells at 1 uM measured after 7 days by SYBR green staining based PCR analysis. It is filed as functional, cell-based. The conditions noted are these: time 7.0 day. The method, boiled down:
as §2

The target in data set [9] is Histone-lysine N-methyltransferase SETD7 (Homo sapiens) (UniProt Q8WTS6). The experiment in a line: Inhibition of SETD7 (unknown origin) using H3 1-25 peptide in presence of SAM. In short, it runs like this:
as §1

Data set [10] addresses Histone-lysine N-methyltransferase SUV39H2 (Homo sapiens) (UniProt Q9H5I1). The experiment in a line: Inhibition of SUV39H2 (unknown origin) using H3 1-25 peptide in presence of SAM. In short, it runs like this:
as §1

Data set [11] has as its target Adenosine receptor A2a (Homo sapiens) (UniProt P29274). Kind of data set: Inhibition of human Adenosine 2A receptor at 1 uM relative to control.
The species named for data set [12] is Homo sapiens. The experiment in a line: Inhibition of PRC2 (unknown origin) using H3 21-44 peptide in presence of SAM. The method, boiled down:
as §1

In data set [13] the target is 5-hydroxytryptamine receptor 2B (Homo sapiens) (UniProt P41595). The experiment in a line: Inhibition of human 5HT2B receptor at 1 uM relative to control.
In data set [14] the target is hERG (KCNH2) (Homo sapiens, UniProt Q12809). Kind of data set: Inhibition of human ERG at 1 uM relative to control. Type of data set: toxicity.
Chain of hERG (KCNH2) (Q12809 whole entry): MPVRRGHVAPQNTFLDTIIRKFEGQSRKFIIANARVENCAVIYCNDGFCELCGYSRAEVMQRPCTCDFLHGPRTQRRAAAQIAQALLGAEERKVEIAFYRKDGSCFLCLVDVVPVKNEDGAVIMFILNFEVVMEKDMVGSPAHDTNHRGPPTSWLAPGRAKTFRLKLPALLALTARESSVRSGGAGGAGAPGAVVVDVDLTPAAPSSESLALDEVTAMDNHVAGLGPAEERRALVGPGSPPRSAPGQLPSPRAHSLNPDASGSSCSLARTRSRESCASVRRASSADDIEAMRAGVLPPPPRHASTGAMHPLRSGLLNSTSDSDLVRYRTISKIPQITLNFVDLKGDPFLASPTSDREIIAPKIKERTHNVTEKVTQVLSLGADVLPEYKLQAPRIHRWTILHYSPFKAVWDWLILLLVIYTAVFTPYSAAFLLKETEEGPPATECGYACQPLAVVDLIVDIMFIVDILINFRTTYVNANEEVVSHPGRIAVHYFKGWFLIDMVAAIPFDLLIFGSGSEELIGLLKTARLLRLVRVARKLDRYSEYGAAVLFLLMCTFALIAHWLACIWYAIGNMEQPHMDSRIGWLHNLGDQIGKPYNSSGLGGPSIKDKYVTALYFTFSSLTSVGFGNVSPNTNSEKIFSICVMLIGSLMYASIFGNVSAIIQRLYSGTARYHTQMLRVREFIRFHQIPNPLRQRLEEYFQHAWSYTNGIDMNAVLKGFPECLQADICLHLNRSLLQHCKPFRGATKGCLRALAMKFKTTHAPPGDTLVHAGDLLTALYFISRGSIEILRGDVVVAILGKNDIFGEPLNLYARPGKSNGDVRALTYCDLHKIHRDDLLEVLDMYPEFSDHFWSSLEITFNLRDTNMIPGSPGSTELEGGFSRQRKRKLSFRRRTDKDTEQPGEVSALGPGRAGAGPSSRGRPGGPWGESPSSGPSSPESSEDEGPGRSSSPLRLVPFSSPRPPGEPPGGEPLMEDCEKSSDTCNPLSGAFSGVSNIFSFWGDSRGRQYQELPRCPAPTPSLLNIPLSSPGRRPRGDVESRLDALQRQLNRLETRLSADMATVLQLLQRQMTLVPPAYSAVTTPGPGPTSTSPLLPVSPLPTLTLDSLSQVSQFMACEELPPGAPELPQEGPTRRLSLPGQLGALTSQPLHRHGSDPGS
The target in data set [15] is Histone-lysine N-methyltransferase KMT5B (Homo sapiens) (UniProt Q4FZB7). The experiment in a line: Inhibition of […] (unknown origin) using H4 K20Me1 peptide in presence of SAM. In short, it runs like this:
as §1

Chain of Histone-lysine N-methyltransferase KMT5C (Homo sapiens) (Q86Y97 whole entry, looked up, the tested form may be a part): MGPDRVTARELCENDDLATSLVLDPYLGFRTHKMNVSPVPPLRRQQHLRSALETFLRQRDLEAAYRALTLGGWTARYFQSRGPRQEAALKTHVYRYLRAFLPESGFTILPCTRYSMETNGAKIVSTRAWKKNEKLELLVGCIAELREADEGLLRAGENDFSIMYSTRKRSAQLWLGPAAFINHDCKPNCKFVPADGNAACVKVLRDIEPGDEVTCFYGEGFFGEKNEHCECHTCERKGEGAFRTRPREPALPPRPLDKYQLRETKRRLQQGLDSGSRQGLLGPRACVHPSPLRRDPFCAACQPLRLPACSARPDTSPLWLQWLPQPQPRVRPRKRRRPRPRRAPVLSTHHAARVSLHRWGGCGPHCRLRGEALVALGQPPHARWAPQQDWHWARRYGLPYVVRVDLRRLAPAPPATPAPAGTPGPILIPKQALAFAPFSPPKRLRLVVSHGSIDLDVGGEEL
Chain of Adenosine receptor A2a (Homo sapiens) (P29274 whole entry): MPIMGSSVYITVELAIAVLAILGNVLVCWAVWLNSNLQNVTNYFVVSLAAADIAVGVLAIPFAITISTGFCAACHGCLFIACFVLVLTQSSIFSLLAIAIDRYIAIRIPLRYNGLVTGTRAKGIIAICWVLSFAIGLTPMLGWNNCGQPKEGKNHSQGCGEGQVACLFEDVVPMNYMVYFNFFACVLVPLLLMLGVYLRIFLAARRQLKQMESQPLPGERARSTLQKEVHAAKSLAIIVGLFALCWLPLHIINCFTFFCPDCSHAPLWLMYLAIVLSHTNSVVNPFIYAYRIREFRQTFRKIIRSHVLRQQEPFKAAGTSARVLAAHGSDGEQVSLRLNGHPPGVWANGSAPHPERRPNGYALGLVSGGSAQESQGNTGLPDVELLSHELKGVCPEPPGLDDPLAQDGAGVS
Chain of Histone-lysine N-methyltransferase SETD7 (Homo sapiens) (Q8WTS6 whole entry): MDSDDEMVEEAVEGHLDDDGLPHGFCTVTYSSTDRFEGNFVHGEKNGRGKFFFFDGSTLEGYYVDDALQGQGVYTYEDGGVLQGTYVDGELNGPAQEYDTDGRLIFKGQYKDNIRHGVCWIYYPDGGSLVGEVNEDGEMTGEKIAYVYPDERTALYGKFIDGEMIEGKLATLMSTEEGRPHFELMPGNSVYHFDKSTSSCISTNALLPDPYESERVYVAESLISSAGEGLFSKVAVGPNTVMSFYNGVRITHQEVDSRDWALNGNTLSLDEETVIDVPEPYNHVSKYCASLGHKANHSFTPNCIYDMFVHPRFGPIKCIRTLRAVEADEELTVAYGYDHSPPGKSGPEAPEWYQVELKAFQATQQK
Chain of Histone-lysine N-methyltransferase SUV39H2 (Homo sapiens) (Q9H5I1 whole entry): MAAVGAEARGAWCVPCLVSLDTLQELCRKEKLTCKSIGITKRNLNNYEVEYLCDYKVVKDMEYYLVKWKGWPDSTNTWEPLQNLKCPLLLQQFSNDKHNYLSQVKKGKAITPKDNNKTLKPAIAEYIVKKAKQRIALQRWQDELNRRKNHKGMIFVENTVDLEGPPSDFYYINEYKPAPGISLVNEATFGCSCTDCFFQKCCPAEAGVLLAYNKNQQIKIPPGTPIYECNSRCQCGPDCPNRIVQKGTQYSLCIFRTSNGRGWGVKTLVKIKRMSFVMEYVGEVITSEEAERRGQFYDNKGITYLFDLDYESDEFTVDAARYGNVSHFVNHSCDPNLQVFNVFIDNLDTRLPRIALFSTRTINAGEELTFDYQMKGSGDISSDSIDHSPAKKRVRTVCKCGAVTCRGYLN
Chain of Protein arginine N-methyltransferase 5 (O14744 whole entry): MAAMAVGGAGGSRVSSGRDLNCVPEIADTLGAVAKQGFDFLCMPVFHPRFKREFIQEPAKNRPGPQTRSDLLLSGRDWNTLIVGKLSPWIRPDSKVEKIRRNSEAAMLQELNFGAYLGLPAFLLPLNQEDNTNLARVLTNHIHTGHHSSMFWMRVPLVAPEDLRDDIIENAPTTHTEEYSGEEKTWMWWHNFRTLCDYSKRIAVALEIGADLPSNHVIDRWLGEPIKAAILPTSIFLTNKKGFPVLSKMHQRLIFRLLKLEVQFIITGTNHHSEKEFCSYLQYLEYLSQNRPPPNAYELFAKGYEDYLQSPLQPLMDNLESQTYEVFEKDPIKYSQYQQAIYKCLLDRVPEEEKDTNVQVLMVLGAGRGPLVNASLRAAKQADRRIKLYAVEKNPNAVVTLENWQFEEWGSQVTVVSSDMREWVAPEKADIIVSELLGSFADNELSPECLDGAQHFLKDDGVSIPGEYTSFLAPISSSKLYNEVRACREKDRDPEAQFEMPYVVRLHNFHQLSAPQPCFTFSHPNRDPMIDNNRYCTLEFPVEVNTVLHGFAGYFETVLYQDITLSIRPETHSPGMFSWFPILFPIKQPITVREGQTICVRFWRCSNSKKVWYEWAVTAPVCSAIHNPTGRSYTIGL

For the molecule `CC(C)N(CCCNC(=O)Nc1ccc(C(C)(C)C)cc1)C[C@H]1O[C@@H](n2cc(Br)c3c(N)ncnc32)[C@H](O)[C@@H]1O`, the inhibition result in data set [1], in [6], in [9], in data set [10], in data set [12] and in data set [15] was “inactive” throughout. Further, the inhibition in [2] stood at 0%; in data set [11], 0%; in data set [13], 8%. This molecule also showed an IC50 in data set [3] of 8.8 nM. Besides, the inhibition entry in [4] and in [8] was “Active” each time. For the same molecule, in data set [5], the Kd worked out at 0.06 nM. The result in data set [7] was inactive. In addition, in data set [14], the inhibition at 1 µM is -15%.
